Entries after “also recorded” stand apart in the source; their conditions may differ. Where a SMILES comes first, the peptide text is derived from it. Bridges are numbered along the chain shown (N, C = ends). Roman numbers before positions name the chains, in order. Side-chain parts run from the residue outwards. [ ]: non-standard residue; d: D form. The star is where a group is joined. X1 = CN(C)c1ccc2c(-c3ccc(C(=O)*)cc3C(=O)[O-])c3ccc(=[N+](C)C)cc-3oc2c1; Biotin = O=C1N[C@H]2[C@H](CS[C@H]2CCCCC(=O)*)N1; PEG4 = NCCOCCOCCOCCOCCC(=O)O; Alloc = C=CCOC(=O)*; βAla = NCCC(=O)O
How the values were obtained:
endogenous hKlotho = assay: Pull-down of endogenous hKlotho from HK-2 cell lysate; format: binding, human; conditions: probe 200 nM; 300 μg total protein; 30 min room temperature; western blot; n=2
12CA5 = assay: Direct binding by BLI, 12CA5; conditions: KB2-Biotin immobilized on streptavidin tips; 12CA5 7.8-1000 nM; n=2
MDM2 = assay: Direct binding by BLI, MDM2; conditions: KB2-Biotin immobilized on streptavidin tips; MDM2 7.8-1000 nM; n=2
recombinant mKlotho = assay: Pull-down of recombinant mKlotho from CaSki cell lysate; format: binding, mouse
Outline: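 Recombinant mouse Klotho was spiked into lysate of CaSki cells (human cervical cancer line, minimal endogenous Klotho) at a final 100 nM. It was pulled down with biotinylated peptide. For self-competition, unlabeled peptide or scrambled control was added to the lysate. Klotho identity was checked against a KM2076 antibody pull-down by band size. Pull-down was quantified (n=2), with ANOVA.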

HK-2 cells = assay: Co-localization with nucleus dye DAPI in HK-2 cells; format: cell-based, human; conditions: KB2-TAMRA 500 nM 5 min or antibody overnight, DAPI stain
Outline: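 HK-2 cells labelled with fluorescent peptide probe at 500 nM for 5 min, or with anti-Klotho antibody KM2076 (overnight incubation, then permeabilisation and secondary antibody). Nuclei stained with DAPI. Co-localisation of the DAPI signal with the probe or antibody signal was quantified as a Pearson correlation coefficient.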

[1] = system: Klotho-deficient CaSki cells; assay: Fluorescence microscopy imaging of CaSki cells; format: cell-based, human; conditions: KB2-TAMRA 500 nM, 5 min; fixation after treatment
[2] = system: endogenous total hKlotho in HK-2 cells; assay: Fluorescence microscopy imaging of fixed HK-2 cells; format: cell-based, human; conditions: HK-2 cells transfected with KL siRNA, KB2-TAMRA 500 nM; n=5
Outline: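 HK-2 cells were left untransfected, mock-transfected, or transfected with a pooled KL siRNA using RNAiMAX. They were then co-treated with TAMRA-labelled peptide (500 nM) plus WGA Alexa Fluor 350 membrane stain and fixed after treatment. Imaging used ex/em 542/597 nm for TAMRA and 390/435 nm for WGA. Normalised integrated fluorescence was quantified (n=5), with ANOVA.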

SMILES: CSCC[C@H](NC(=O)[C@@H]1CCCN1C(C)=O)C(=O)N[C@@H](C)C(=O)N[C@@H](CO)C(=O)N[C@@H](CC(=O)O)C(=O)N1CCC[C@H]1C(=O)N[C@@H](CC(C)C)C(=O)NCC(=O)N[C@H](C(=O)N[C@H](C(=O)N[C@@H](CCCNC(=N)N)C(=O)N1CCC[C@H]1C(=O)N[C@@H](CCCNC(=N)N)C(=O)N[C@@H](C)C(=O)N[C@@H](CCCNC(=N)N)C(=O)N[C@@H](C)C(=O)NCCCC[C@H](NC(=O)[C@H](C)NC(=O)[C@H](CCCNC(=N)N)NC(=O)[C@H](C)NC(=O)[C@H](CCCNC(=N)N)NC(=O)[C@@H]1CCCN1C(=O)[C@H](CCCNC(=N)N)NC(=O)[C@@H](NC(=O)[C@@H](NC(=O)CNC(=O)[C@H](CC(C)C)NC(=O)[C@@H]1CCCN1C(=O)[C@H](CC(=O)O)NC(=O)[C@H](CO)NC(=O)[C@H](C)NC(=O)[C@H](CCSC)NC(=O)[C@@H]1CCCN1C(C)=O)C(C)C)C(C)C)C(=O)NCCC(=O)N[C@@H](CCCCNC(=O)CCOCCOCCOCCOCCNC(=O)CCCC[C@@H]1SC[C@@H]2NC(=O)N[C@@H]21)C(N)=O)C(C)C)C(C)C [KB2-Biotin] (I: Ac-PMASDPLGVVRPRARAK[βAla]K([PEG4-Biotin])-NH2 / II: Ac-PMASDPLGVVRPRARA; amide I:17-II:C; N-terminus assumed)
- enrichment of endogenous hKlotho from HK-2 cell lysate (endogenous hKlotho): enriched hKlotho; also recorded: significantly enriched
- association to 12CA5 (in words) (12CA5): no association
- association to MDM2 (in words) (MDM2): no association
- selectivity of pull-down (silver stain) (recombinant mKlotho; pull-down eluents, probe 200 nM, CaSki lysate with mKlotho 0.1 μM): only significantly enriched protein

SMILES: CSCC[C@H](NC(=O)[C@@H]1CCCN1C(C)=O)C(=O)N[C@@H](C)C(=O)N[C@@H](CO)C(=O)N[C@@H](CC(=O)O)C(=O)N1CCC[C@H]1C(=O)N[C@@H](CC(C)C)C(=O)NCC(=O)N[C@H](C(=O)N[C@H](C(=O)N[C@@H](CCCNC(=N)N)C(=O)N1CCC[C@H]1C(=O)N[C@@H](CCCNC(=N)N)C(=O)N[C@@H](C)C(=O)N[C@@H](CCCNC(=N)N)C(=O)N[C@@H](C)C(=O)NCCCC[C@H](NC(=O)[C@H](C)NC(=O)[C@H](CCCNC(=N)N)NC(=O)[C@H](C)NC(=O)[C@H](CCCNC(=N)N)NC(=O)[C@@H]1CCCN1C(=O)[C@H](CCCNC(=N)N)NC(=O)[C@@H](NC(=O)[C@@H](NC(=O)CNC(=O)[C@H](CC(C)C)NC(=O)[C@@H]1CCCN1C(=O)[C@H](CC(=O)O)NC(=O)[C@H](CO)NC(=O)[C@H](C)NC(=O)[C@H](CCSC)NC(=O)[C@@H]1CCCN1C(C)=O)C(C)C)C(C)C)C(=O)NCCC(=O)N[C@@H](CCCCNC(=O)c1ccc(-c2c3ccc(=[N+](C)C)cc-3oc3cc(N(C)C)ccc23)c(C(=O)[O-])c1)C(N)=O)C(C)C)C(C)C [KB2-TAMRA] (I: Ac-PMASDPLGVVRPRARAK[βAla]K(X1)-NH2 / II: Ac-PMASDPLGVVRPRARA; amide I:17-II:C; N-terminus assumed)
- Pearson correlation coefficient (r) for overlap with DAPI (HK-2 cells): 0.29
- fluorescence intensity in CaSki cells relative to HK-2 cells [1]: significantly lower fluorescence intensity
- fluorescence after Klotho knock-down by KL siRNA [2]: reduced the fluorescence

SMILES: C=CCOC(=O)NCCCC[C@H](NC(=O)CCNC(=O)[C@H](CCCCNC(=O)[C@H](C)NC(=O)[C@H](CCCNC(=N)N)NC(=O)[C@H](C)NC(=O)[C@H](CCCNC(=N)N)NC(=O)[C@@H]1CCCN1C(=O)[C@H](CCCNC(=N)N)NC(=O)[C@@H](NC(=O)[C@@H](NC(=O)CNC(=O)[C@H](CC(C)C)NC(=O)[C@@H]1CCCN1C(=O)[C@H](CC(=O)O)NC(=O)[C@H](CO)NC(=O)[C@H](C)NC(=O)[C@H](CCSC)NC(=O)[C@@H]1CCCN1)C(C)C)C(C)C)NC(=O)[C@H](C)NC(=O)[C@H](CCCNC(=N)N)NC(=O)[C@H](C)NC(=O)[C@H](CCCNC(=N)N)NC(=O)[C@@H]1CCCN1C(=O)[C@H](CCCNC(=N)N)NC(=O)[C@@H](NC(=O)[C@@H](NC(=O)CNC(=O)[C@H](CC(C)C)NC(=O)[C@@H]1CCCN1C(=O)[C@H](CC(=O)O)NC(=O)[C@H](CO)NC(=O)[C@H](C)NC(=O)[C@H](CCSC)NC(=O)[C@@H]1CCCN1)C(C)C)C(C)C)C(N)=O [KB2] (I: H-PMASDPLGVVRPRARAK[βAla]K(Alloc)-NH2 / II: H-PMASDPLGVVRPRARA; amide I:17-II:C)
- competition of mKlotho pull-down by KB2-Biotin (recombinant mKlotho; unlabeled peptide pre-incubated 15 min in lysate before KB2-Biotin, n=2): competed off
